# Measurements collected from several papers.
# Protocols differ between the studies behind these lines.
# PKN1: Serine/threonine-protein kinase N1 (PKN1, Homo sapiens, UniProt Q16512)
# CTSV: Cathepsin L2 (CTSV, Homo sapiens, UniProt O60911)
# NUAK2: NUAK family SNF1-like kinase 2 (NUAK2, Homo sapiens, UniProt Q9H093)
Compound,target,test,setting,endpoint,result
CN(C)C(=O)COC(=O)Cc1ccc(OC(=O)c2ccc(NC(=N)N)cc2)cc1,"Matrix metalloproteinase-9 (MMP9, Homo sapiens, UniProt P14780, Q279R)","enzyme activity, inhibitor",10 µM,inhibition,8%
COc1ccc2c(c[n+](C)c3c4cc5c(cc4ccc23)OCO5)c1OC,PKN1,"enzyme activity, inhibitor",1 µM,activity vs control,86%
CC(C)C[C@H](NC(=O)[C@H]1O[C@@H]1C(=O)O)C(=O)NCCCCN=C(N)N,CTSV,"enzyme activity, inhibitor",50 nM,inhibition,57%
COc1ncccc1-c1cnn2ccc(N3CCN(C(=O)OC(C)C)CC3)nc12,NUAK2,"binding, competition with immobilised ligand",1 µM,remaining binding,100%
N=C(N)c1ccc2cc(OC(=O)c3ccc(N=C(N)N)cc3)ccc2c1,CTSV,"enzyme activity, inhibitor",10 µM,inhibition,27%
CC(=O)c1c(O)c(C)c(O)c(Cc2c(O)c3c(c(C(=O)/C=C/c4ccccc4)c2O)OC(C)(C)C=C3)c1O,PKN1,"enzyme activity, inhibitor",1 µM,activity vs control,84%
Nc1ncc(-c2nc(N3CCOCC3)nc(N3CCOCC3)n2)c(C(F)F)n1,"Ribosomal protein S6 kinase alpha-6, N-terminal kinase domain (RPS6KA6, Homo sapiens, UniProt Q9UK32)","binding, competition with immobilised ligand",10 µM,remaining binding,48%
Cc1nn(C)cc1-c1nc2c(N3CCN(Cc4ccc(Cl)cc4)CC3)c(Cl)cnc2[nH]1,NUAK2,"binding, competition with immobilised ligand",1 µM,remaining binding,32%
COC[C@H]1OC(=O)c2coc3c2[C@@]1(C)C1=C(C3=O)[C@@H]2CCC(=O)[C@@]2(C)C[C@H]1OC(C)=O,PKN1,"enzyme activity, inhibitor",1 µM,activity vs control,111%
